Measurements of several laboratories.
Lines come from different studies, so protocols differ.
DHFR: Dihydrofolate reductase (DHFR, Homo sapiens, UniProt P00374)
Tmem97: Sigma intracellular receptor 2 (Tmem97, Rattus norvegicus, UniProt Q5U3Y7)

The inhibition of O=[N+]([O-])c1ccc(NC(=S)NN=Cc2ccc(N3CCCCC3)cc2)cc1 is reported as 90.6% (DHFR; enzyme activity; inhibitor; 500 µM).
With CC(C)OC(=O)CNc1cccc(CN(Cc2ccc(-n3cccn3)cc2)S(=O)(=O)c2cccnc2)n1 the inhibition was at least 50% (Rho-associated protein kinase 2 (ROCK2, Homo sapiens, UniProt O75116); enzyme activity; inhibitor; 10 µM).
COc1cc([C@@H]2c3cc4c(cc3[C@@H](O[C@@H]3O[C@@H]5CO[C@@H](C)O[C@H]5[C@H](O)[C@H]3O)[C@H]3COC(=O)[C@H]23)OCO4)cc(OC)c1O gave an inhibition of 89.5% (DNA topoisomerase 2-alpha (TOP2A, Homo sapiens, UniProt P11388); enzyme activity; inhibitor; 7.8 µM).
For CNc1ncc2c(/C=C/C(=O)N3CCC(OC)CC3)nn(Cc3cccc(C(F)(F)F)c3)c2n1, the remaining activity was 112% (Mitogen-activated protein kinase kinase kinase 8 (MAP3K8, Homo sapiens, UniProt P41279); enzyme activity; inhibitor; radiometric; 1 µM).
The remaining activity of COc1cc(-c2cncc3c2CN(C)Cc2cc(N4CCNCC4)ccc2-3)cc(OC)c1OC is reported as 102% (Serine/threonine-protein kinase MRCK gamma (CDC42BPG, Homo sapiens, UniProt Q6DT37); enzyme activity; inhibitor; 1 µM).
For COc1ccc2[nH]c3c(c2c1)[C@H]1C[C@@H]([C@H]3C)N(Cc2ccccc2)C[C@]1(C)O, the inhibition was 0% (Tmem97; ligand displacement; radioligand; 1 µM).
For Cc1ccc(CNC(=S)NN=Cc2ccc(N3CCCCC3)cc2)cc1, the inhibition was 81.4% (DHFR; enzyme activity; inhibitor; 500 µM).
The inhibition of COc1ccc(CN2C[C@](C)(O)[C@@H]3C[C@H]2[C@@H](C)c2nc4ccccc4c(-c4ccccc4)c23)cc1 is reported as 0% (Tmem97; ligand displacement; radioligand; 1 µM).
The inhibition of S=C(NN=Cc1ccc(N2CCCCC2)cc1)Nc1ccccc1 is reported as 90.1% (DHFR; enzyme activity; inhibitor; 500 µM).
C=CC(=O)N1CCC(COCC(=O)N2CCN(c3nc(-c4cnc(N)nc4C(F)F)nc(N4CCOC[C@@H]4C)n3)CC2)CC1 gave a remaining binding of 90% (BMP-2-inducible protein kinase (BMP2K, Homo sapiens, UniProt Q9NSY1); binding; competition with immobilised ligand; 1 µM).
For Cc1cc([C@@H](C)Nc2ccccc2C(=O)O)c2nc(N3CCC(F)(F)CC3)c(C#N)c(=O)n2c1, the remaining binding was 100% (Serine/threonine-protein kinase PLK1 (PLK1, Homo sapiens, UniProt P53350); binding; competition with immobilised ligand; 1 µM).
With Cc1cccc(C)c1NC(=S)NN=Cc1ccc(N2CCCCC2)cc1 the inhibition was 87.5% (DHFR; enzyme activity; inhibitor; 500 µM).
